Test [1] deals with T1, Hypoxanthine-guanine phosphoribosyltransferase (Homo sapiens) (UniProt P00492).
T1 sequence (whole entry): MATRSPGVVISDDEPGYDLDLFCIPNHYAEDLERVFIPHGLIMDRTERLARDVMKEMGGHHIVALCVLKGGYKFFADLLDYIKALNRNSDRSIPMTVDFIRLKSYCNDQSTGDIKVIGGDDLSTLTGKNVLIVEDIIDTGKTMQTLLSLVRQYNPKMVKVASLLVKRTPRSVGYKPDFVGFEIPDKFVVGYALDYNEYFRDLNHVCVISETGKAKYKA
As to the kind of experiment: Ability to inhibit hypoxanthine-guanine phosphoribosyltransferase in crude extracts of H.Ep.-2 cells.

A further test deals with Plasmodium berghei. As to the kind of experiment: Activity against Plasmodium berghei in mice (Mus musculus). In kind it is functional, organism-based. The procedure, abridged:
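Mice infected with P. berghei; survival time (life span) of treated mice was the read-out.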
Note: test concentration or dose not given here.

Consider `Nc1nc(O)c2c(ncn2CC(O)CO)n1` (stereo not drawn), for which the Activity entry is “No inhibition” in test [1] and “Not significant” in the test on Plasmodium berghei.
Regarding `Nc1nc(O)c2c(ncn2Cc2ccc(NC(=O)c3ccc(S(=O)(=O)F)cc3)cc2)n1`, the Activity result in test [1] was “No inhibition”; in the test on Plasmodium berghei, “Not significant”.
On to `OCCn1cnc2ncnc(O)c21`, for which the Activity entry in test [1] is “No inhibition”; with Plasmodium berghei, “Not significant”.
For the molecule `NCC(O)Cn1cnc2nc(N)nc(O)c21` (stereo not drawn), the Activity entry in test [1] was “No inhibition”; in the test on Plasmodium berghei, “Not significant”.
On to `Nc1nc(O)c2c(n1)[n+](C1O[C@H](CO)[C@@H](O)[C@H]1O)cn2CCO` (stereo partly drawn), for which the Activity entry was “No inhibition” in test [1] and “Not significant” in the test on Plasmodium berghei.
The like results for `CC(=O)OC[C@H]1O[C@@H](N2C=NC3C(=O)N=C(N)N=C32)[C@H](OC(C)=O)[C@@H]1OC(C)=O` (stereo partly drawn) were, in that order, “No inhibition” and “Not significant”.
As to `Nc1nc(O)c2c(ncn2CC(O)CN2C(=O)c3ccccc3C2=O)n1` (stereo not drawn), the Activity entry in test [1] is “No inhibition”; with Plasmodium berghei it was “Not significant”.
On to `Nc1nc(O)c2c(ncn2Cc2ccc(NC(=O)c3ccc(Cl)cc3)cc2)n1`, for which the Activity entry in test [1] was “No inhibition”; with Plasmodium berghei it was “Not significant”.
For the molecule `Nc1nc2c(ncn2[C@@H]2O[C@H](CO)[C@@H](O)[C@H]2O)c(=O)[nH]1`, the Activity result in test [1] was “No inhibition”; in the test with Plasmodium berghei, “Not significant”.
For the molecule `O=C(CBr)Nc1ccc(Cn2cnc3ncnc(O)c32)cc1`, the values for the Activity result (in test [1]; in the test with Plasmodium berghei) were “No inhibition” and “Not significant”, respectively.
Regarding `NCCn1cnc2nc(N)nc(O)c21`, the Activity entry in test [1] was “No inhibition”; in the test on Plasmodium berghei, “Not significant”.
Turning to `CCOC(=O)/C=C/Cn1cnc2nc(N)nc(O)c21`, the values for the Activity entry (in test [1]; in the test with Plasmodium berghei) were “No inhibition” and “Not significant”, respectively.
For the molecule `Nc1ccc(Cn2cnc3ncnc(O)c32)cc1`, the Activity entry in test [1] is “No inhibition”; in the test on Plasmodium berghei it was “Not significant”.
With `Nc1nc(O)c2c(ncn2CC(O)CNC(=O)c2ccc(S(=O)(=O)F)cc2)n1` (stereo not drawn), the results for the Activity entry (in test [1]; in the test with Plasmodium berghei) were “No inhibition” and “Not significant”, respectively.
`Nc1ccc(Cn2cnc3nc(N)nc(O)c32)cc1`: the results for the Activity entry (in test [1]; in the test with Plasmodium berghei) were “No inhibition” and “Not significant”, respectively.
As to `Nc1nc(O)c2c(ncn2CC(O)CNC(=O)c2cccc(S(=O)(=O)F)c2)n1` (stereo not drawn), the Activity result in test [1] was “No inhibition”; with Plasmodium berghei, “Not significant”.
Turning to `Nc1nc(O)c2c(ncn2Cc2ccc(NC(=O)CBr)cc2)n1`, the Activity entry is “No inhibition” in test [1] and “Not significant” in the test on Plasmodium berghei.
As for `O=C(Nc1ccc(Cn2cnc3ncnc(O)c32)cc1)c1ccc(S(=O)(=O)F)cc1`, the Activity result is “No inhibition” in test [1] and “Not significant” in the test with Plasmodium berghei.
The like results for `O=[N+]([O-])c1cccc(Cn2cnc3ncnc(O)c32)c1` were, in that order, “No inhibition” and “Not significant”.
For `Nc1nc(O)c2c(ncn2Cc2ccc(NC(=O)c3cccc(S(=O)(=O)F)c3)cc2)n1`, the Activity entry in test [1] was “No inhibition”; in the test with Plasmodium berghei, “Not significant”.
Regarding `O=C1c2ccccc2C(=O)N1CC(O)Cn1cnc2ncnc(O)c21` (stereo not drawn), the Activity result in test [1] is “No inhibition”; with Plasmodium berghei, “Not significant”.
On to `Nc1nc(O)c2c(ncn2CCO)n1`, for which the Activity entry is “No inhibition” in test [1] and “Not significant” in the test on Plasmodium berghei.
`Nc1nc(O)c2c(ncn2CC(O)CNC(=O)c2ccc(Cl)cc2)n1` (stereo not drawn): the Activity result in test [1] was “No inhibition”; with Plasmodium berghei, “Not significant”.
Regarding `Nc1nc(O)c2c(ncn2CC(O)CCl)n1` (stereo not drawn), the figures for the Activity result (in test [1]; in the test on Plasmodium berghei) were “No inhibition” and “Not significant”, respectively.
For `CC(=O)OCC1OC([n+]2cn(CCO)c3c(O)nc(N)nc32)C(OC(C)=O)C1OC(C)=O` (stereo not drawn) the same measures were “No inhibition” and “Not significant”.
For `OCC(O)Cn1cnc2ncnc(O)c21` (stereo not drawn), the Activity result in test [1] was “No inhibition”; in the test with Plasmodium berghei, “Not significant”.
As for `O=[N+]([O-])c1ccc(Cn2cnc3ncnc(O)c32)cc1`, the Activity result in test [1] was “No inhibition”; in the test on Plasmodium berghei it was “Not significant”.
Turning to `O=C(Nc1ccc(Cn2cnc3ncnc(O)c32)cc1)c1cccc(S(=O)(=O)F)c1`, the figures for the Activity entry (in test [1]; in the test with Plasmodium berghei) were “No inhibition” and “Not significant”, respectively.
`Nc1nc(O)c2c(ncn2CCNC(=O)c2ccc(S(=O)(=O)F)cc2)n1`: the Activity result in test [1] is “No inhibition”; with Plasmodium berghei, “Not significant”.
As to `[N-]=[N+]=NCCn1cnc2nc(N)nc(O)c21`, the Activity result in test [1] was “No inhibition”; with Plasmodium berghei, “Not significant”.
Turning to `Nc1nc(O)c2c(ncn2Cc2ccc([N+](=O)[O-])cc2)n1`, the Activity entry in test [1] is “No inhibition”; in the test with Plasmodium berghei, “Not significant”.
Turning to `Nc1nc(O)c2c(ncn2CC=O)n1`, the Activity entry in test [1] is “No inhibition”; in the test with Plasmodium berghei, “Not significant”.
Consider `Nc1nc(O)c2c(ncn2CCNC(=O)c2ccc(Cl)cc2)n1`, for which the results for the Activity entry (in test [1]; with Plasmodium berghei) were “No inhibition” and “Not significant”, respectively.
On to `Nc1cccc(Cn2cnc3ncnc(O)c32)c1`, for which the Activity entry in test [1] is “No inhibition”; in the test on Plasmodium berghei it was “Not significant”.
Regarding `Oc1ncnc2ncn(CC(O)CCl)c12` (stereo not drawn), the Activity result in test [1] was “No inhibition”; in the test with Plasmodium berghei, “Not significant”.
Turning to `Nc1nc(O)c2c(ncn2CCNC(=O)c2cccc(S(=O)(=O)F)c2)n1`, the Activity result in test [1] was “No inhibition”; in the test with Plasmodium berghei it was “Not significant”.
As for `Nc1nc(O)c2c(ncn2Cc2cccc(NC(=O)CBr)c2)n1`, the Activity entry is “No inhibition” in test [1] and “Not significant” in the test with Plasmodium berghei.
The like results for `O=C(Nc1ccc(Cn2cnc3ncnc(O)c32)cc1)c1ccc(Cl)cc1` were, in that order, “No inhibition” and “Not significant”.
On to `Nc1nc(O)c2c(ncn2CC(O)CNC(=O)CBr)n1` (stereo not drawn), for which the Activity result was “No inhibition” in test [1] and “Not significant” in the test on Plasmodium berghei.
Take `Nc1nc(O)c2c(ncn2CCCS(=O)(=O)O)n1`: the Activity entry in test [1] is “No inhibition”; in the test on Plasmodium berghei, “Not significant”.
The like results for `Nc1nc(O)c2c(ncn2CCCl)n1` were, in that order, “No inhibition” and “Not significant”.
The like results for `Nc1cccc(Cn2cnc3nc(N)nc(O)c32)c1` were, in that order, “No inhibition” and “Not significant”.
Take `Nc1nc(O)c2c(ncn2Cc2cccc(NC(=O)c3ccc(S(=O)(=O)F)cc3)c2)n1`: the Activity result was “No inhibition” in test [1] and “Not significant” in the test on Plasmodium berghei.
Turning to `Nc1nc(O)c2c(ncn2Cc2cccc(NC(=O)c3cccc(S(=O)(=O)F)c3)c2)n1`, the results for the Activity result (in test [1]; in the test on Plasmodium berghei) were “No inhibition” and “Not significant”, respectively.
`[N-]=[N+]=NCC(O)Cn1cnc2nc(N)nc(O)c21` (stereo not drawn): the Activity entry in test [1] is “No inhibition”; in the test on Plasmodium berghei, “Not significant”.
For `Nc1nc(O)c2c(ncn2Cc2cccc(NC(=O)c3ccc(Cl)cc3)c2)n1`, the Activity result in test [1] is “No inhibition”; with Plasmodium berghei it was “Not significant”.
Turning to `Nc1nc(O)c2c(ncn2CCNC(=O)CBr)n1`, the Activity entry in test [1] is “No inhibition”; with Plasmodium berghei it was “Not significant”.
For `Nc1nc(O)c2c(n1)nc(Cl)n2CCCl`, the Activity entry in test [1] was “No inhibition”; in the test on Plasmodium berghei, “Not significant”.
With `Nc1nc(O)c2c(ncn2Cc2cccc([N+](=O)[O-])c2)n1`, the Activity entry was “No inhibition” in test [1] and “Not significant” in the test with Plasmodium berghei.

The values above are taken from ChEMBL document CHEMBL1121416, “Synthesis of potential inhibitors of hypoxanthine-guanine phosphoribosyltransferase for testing as antiprotozoal agents. 1. 7-Substituted 6-oxopurines” (J Med Chem, 1980).
